How the values were obtained:
Format in all cases: functional
OVCAR-5 = assay: Cytotoxicity against human OVCAR5 cells assessed as cell growth at 10^-5 M after 48 hrs by SRB assay; details: OVCAR-5, 48 h, read-out: Activity
RXF 393 [1] = assay: Cytotoxicity against human RXF393 cells assessed as cell growth at 10^-5 M after 48 hrs by SRB assay; details: RXF 393, 48 h, read-out: Activity
MDA-MB-231 [2] = assay: Cytotoxicity against human MDA-MB-231 cells assessed as cell growth at 10^-5 M after 48 hrs by SRB assay; details: MDA-MB-231, 48 h, read-out: Activity
SNB-19 = assay: Growth inhibition of human SNB19 cells after 48 hrs by SRB assay; details: SNB-19, 48 h; for CC50: read-out: LC50 (the source's name)
Procedure, shortened: (§1)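 Adherent NCI-60 lines grown in RPMI 1640 with 5% FBS, seeded at 5000–40,000 cells/well, and preincubated 24 h at 37 °C, 5% CO2. Compound, stocked in DMSO, given either once at 10^-5 M or at five 10-fold dilutions for 48 h. Cells fixed with cold TCA (final 10%), stained with 0.4% SRB, and read at 515 nm. GI50 taken as 50% reduction in net protein increase versus time-zero and control plates.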

LOX IMVI [3] = assay: Growth inhibition of human LOXIMVI cells after 48 hrs by SRB assay; procedure, shortened: as §1
[4] = Growth inhibition of human NCI-ADR-RES cells after 48 hrs by SRB assay; procedure, shortened: as §1
BT-549 = assay: Growth inhibition of human BT549 cells after 48 hrs by SRB assay; details: BT-549, 48 h; for CC50: read-out: LC50 (the source's name)
Procedure, shortened: (§2)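 Same 48 h NCI-60 five-dose SRB protocol. Adherent lines were fixed with cold TCA at 10% final; suspension lines such as CCRF-CEM were fixed with 16% final TCA. Stain was 0.4% SRB in 1% acetic acid for 10 min, solubilized in 10 mM Tris base and read at 515 nm. GI50 came from log concentration–growth curves, solving [(Ti−Tz)/(C−Tz)]×100 = 50.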

[5] = Growth inhibition of human MDA-MB-81 cells after 48 hrs by SRB assay
[6] = Cytotoxicity against human […] cells assessed as cell growth at 10^-7 M after 48 hrs by SRB assay; details: 48 h, read-out: Activity
NCI-H322M [7] = assay: Cytotoxicity against human NCI-H322M cells assessed as cell growth at 10^-7 M after 48 hrs by SRB assay; details: read-out: Activity
NCI-H322M [8] = assay: Cytotoxicity against human NCI-H322M cells assessed as cell growth at 10^-4 M after 48 hrs by SRB assay; details: read-out: Activity
MDA-MB-435 = assay: Cytotoxicity against human MDA-MB-435 cells assessed as cell growth at 10^-4 M after 48 hrs by SRB assay; details: MDA-MB-435, 48 h, read-out: Activity
SK-MEL-2 = assay: Cytotoxicity against human SK-MEL-2 cells assessed as cell growth at 10^-4 M after 48 hrs by SRB assay; details: SK-MEL-2, 48 h, read-out: Activity
786-0 = assay: Cytotoxicity against human 786-0 cells assessed as cell growth at 10^-4 M after 48 hrs by SRB assay; details: 786-0, 48 h, read-out: Activity
Procedure, shortened: (§3)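 NCI-60 screen: lines kept in RPMI 1640 with 5% FBS, seeded at 5000–40,000 cells/well by doubling time, preincubated 24 h at 37 °C in 5% CO2. Time-zero plates TCA-fixed at drug addition. DMSO stocks diluted in medium, 48 h exposure. Fixation in cold TCA (final 10% adherent, 16% suspension), 0.4% SRB stain, solubilised in 10 mM Tris base, A515. Percent growth computed against control and time-zero.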

MDA-MB-231 [9] = assay: Cytotoxicity against human MDA-MB-231 cells assessed as cell growth at 10^-4 M after 48 hrs by SRB assay; details: MDA-MB-231, 48 h, read-out: Activity
OVCAR-3 = assay: Cytotoxicity against human OVCAR3 cells assessed as cell growth at 10^-7 M after 48 hrs by SRB assay; details: OVCAR-3, 48 h, read-out: Activity
SF-539 = assay: Cytotoxicity against human SF539 cells assessed as cell growth at 10^-8 M after 48 hrs by SRB assay; details: SF-539, 48 h, read-out: Activity
LOX IMVI [10] = assay: Cytotoxicity against human LOXIMVI cells assessed as cell growth at 10^-8 M after 48 hrs by SRB assay; details: read-out: Activity
UACC-257 = assay: Cytotoxicity against human UACC257 cells assessed as cell growth at 10^-8 M after 48 hrs by SRB assay; details: UACC-257, 48 h, read-out: Activity
OVCAR-8 = assay: Cytotoxicity against human OVCAR8 cells assessed as cell growth at 10^-8 M after 48 hrs by SRB assay; details: OVCAR-8, 48 h, read-out: Activity
[11] = Cytotoxicity against human NCI-ADR-RES cells assessed as cell growth at 10^-8 M after 48 hrs by SRB assay; details: read-out: Activity
RXF 393 [12] = assay: Cytotoxicity against human RXF393 cells assessed as cell growth at 10^-8 M after 48 hrs by SRB assay; details: RXF 393, 48 h, read-out: Activity
DU-145 = assay: Cytotoxicity against human DU145 cells assessed as cell growth at 10^-8 M after 48 hrs by SRB assay; details: DU-145, 48 h, read-out: Activity; procedure, shortened: as §3
SW-620 = assay: Cytotoxicity against human SW620 cells assessed as cell growth at 10^-6 M after 48 hrs by SRB assay; details: SW-620, 48 h, read-out: Activity
SF-295 = assay: Cytotoxicity against human SF295 cells assessed as cell growth at 10^-6 M after 48 hrs by SRB assay; details: SF-295, 48 h, read-out: Activity
CCRF-CEM = assay: Growth inhibition of human CCRF-CEM cells after 48 hrs by SRB assay; details: for CC50: read-out: LC50 (the source's name); procedure, shortened: as §2
HOP-92 [13] = assay: Growth inhibition of human HOP92 cells after 48 hrs by SRB assay; details: HOP-92, 48 h; for CC50: read-out: LC50 (the source's name); procedure, shortened: as §1
HOP-92 [14] = assay: Cytotoxicity against human HOP92 cells assessed as cell growth at 10^-5 M after 48 hrs by SRB assay; details: HOP-92, 48 h, read-out: Activity
Procedure, shortened: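 NCI-60 five-dose screen. Cells were grown in RPMI 1640 with 5% FBS and seeded at 5000–40,000 cells/well according to doubling time. They were pre-incubated 24 h at 37 °C in 5% CO₂, and time-zero (Tz) plates were TCA-fixed at drug addition. Five 10-fold dilutions of DMSO stock were applied for 48 h. Read-out was SRB staining, 515 nm absorbance, with percent growth calculated versus Tz and untreated control.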

SMILES	growth at 10 µM (OVCAR-5) [%]	growth at 10 µM (RXF 393 [1]) [%]	growth at 10 µM (MDA-MB-231 [2]) [%]	GI50 (SNB-19) [µM]	TGI (SNB-19) [µM]	CC50 (SNB-19) [µM]	GI50 (LOX IMVI [3]) [nM]	LC50 (lethal concentration, 50% net cell kill) (LOX IMVI [3]) [µM]	TGI (LOX IMVI [3]) [µM]	GI50 [4] [µM]	LC50 [4] [µM]	TGI [4] [µM]	GI50 (BT-549) [µM]	TGI (BT-549) [µM]	CC50 (BT-549) [µM]	GI50 [5] [nM]	growth at 0.1 µM [6] [%]	growth at 0.1 µM (NCI-H322M [7]) [%]	growth at 100 µM (NCI-H322M [8]) [%]	growth at 100 µM (MDA-MB-435) [%]	further results
COc1ccc(-c2nn3cc(-c4cccc(N)c4)nc3s2)cc1	47	-31	5	12.4	> 100	> 100	3380	> 100	29.5	4.46	> 100	55.1	3.88	30.8	> 100	1580	83	95	-3	-53	growth at 100 µM (SK-MEL-2): 38%; growth at 100 µM (786-0): -93%; growth at 100 µM (MDA-MB-231 [9]): -35%; growth at 0.1 µM (OVCAR-3): 98%; growth at 0.01 µM (SF-539): 101%; growth at 0.01 µM (LOX IMVI [10]): 94%; growth at 0.01 µM (UACC-257): 100%; growth at 0.01 µM (OVCAR-8): 104%; growth at 0.01 µM [11]: 100%; growth at 0.01 µM (RXF 393 [12]): 90%; growth at 0.01 µM (DU-145): 101%; growth at 1 µM (SW-620): 86%; growth at 1 µM (SF-295): 72%; GI50 (CCRF-CEM): 1.77 µM; TGI (CCRF-CEM): > 100 µM; CC50 (CCRF-CEM): > 100 µM; GI50 (HOP-92 [13]): 114 nM; TGI (HOP-92 [13]): 989 nM; CC50 (HOP-92 [13]): 87.2 µM; growth at 10 µM (HOP-92 [14]): -25%
COc1ccc(-c2nn3cc(-c4ccc(O)cc4O)nc3s2)cc1	20	-83	-54	3.57	> 100	> 100	2580	> 100	31.4	2.94	> 100	44.9	2.36	28.1	> 100	1370	95	83	11	-38	growth at 100 µM (SK-MEL-2): -48%; growth at 100 µM (786-0): -33%; growth at 100 µM (MDA-MB-231 [9]): -19%; growth at 0.1 µM (OVCAR-3): 98%; growth at 0.01 µM (SF-539): 105%; growth at 0.01 µM (LOX IMVI [10]): 101%; growth at 0.01 µM (UACC-257): 92%; growth at 0.01 µM (OVCAR-8): 102%; growth at 0.01 µM [11]: 101%; growth at 0.01 µM (RXF 393 [12]): 99%; growth at 0.01 µM (DU-145): 106%; growth at 1 µM (SW-620): 86%; growth at 1 µM (SF-295): 74%; GI50 (CCRF-CEM): 5.08 µM; TGI (CCRF-CEM): > 100 µM; CC50 (CCRF-CEM): > 100 µM; GI50 (HOP-92 [13]): 231 nM; TGI (HOP-92 [13]): 2680 nM; CC50 (HOP-92 [13]): > 100 µM; growth at 10 µM (HOP-92 [14]): -33%

Source: ChEMBL document CHEMBL2146441, “2,6-Disubstituted imidazo[2,1-b][1,3,4]thiadiazoles: search for anticancer agents” (2012)
